Results on 3 compounds are retold here after ChEMBL document CHEMBL4118021, “Studies of TAK1-centered polypharmacology with novel covalent TAK1 inhibitors” (Bioorg Med Chem, 2017).

Active and inactive are the calls of the source. No cut-off for these calls is given here.

Data set [1] has as its target Activated CDC42 kinase 1 (Homo sapiens) (UniProt Q07912). Kind of data set: Inhibition of ACK in human SKCO1 cells at 1 uM after 4 hrs using biotin labeled TVSVAVKCLKPDVLSQPEAMDDFIR probe by mass-spectrometric analysis relative to control. In kind it is cell-based.
Data set [2] has as its target Serine/threonine-protein kinase TBK1 (Homo sapiens) (UniProt Q9UHD2). Kind of data set: Inhibition of TBK1 in human SKCO1 cells at 1 uM after 4 hrs using biotin labeled DIKPGNIMR probe by mass-spectrometric analysis relative to control. Type of data set: cell-based.
The nature of data set [3]: Increase in secretion of basic-FGF in poly(I:C) activated RA patient-derived synovial fibroblasts at 0.6 to 3 uM preincubated for 3 hrs followed by poly(I:C) stimulation measured after 18 hrs by sandwich immunoassay. The note with it: human. Summed up:
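Primary human RA synovial fibroblasts (donor RA2159) seeded at 1000 viable cells/well, grown ~24 h at 37 °C/5% CO2, then starved overnight in basal medium and for a further ~4 h in basal medium with 0.1% BSA. Inhibitor or DMSO given 3 h before stimulation. Supernatants from two adjacent wells pooled as one replicate, biological duplicate. Luminex multiplex panels (48 analytes), diluted 1:3. Mock-supernatant background and spiked-ligand cross-reactivity controls included.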

For data set [4], the target named is Vascular endothelial growth factor receptor 2 (Homo sapiens) (UniProt P35968). Kind of data set: Inhibition of human VEGFR2 (787 to 1253 residues) expressed in mammalian expression system assessed as enzyme activity at 10 uM by KINOMEScan assay relative to control. On the set-up: scale not given: the % may be the effect or the level left. Summed up:
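In vitro ATP-site competition binding assay across a panel of 456 kinases, with compound tested at 1 and 10 μM.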

For data set [5], the target named is Tropomyosin alpha-4 chain (Homo sapiens) (UniProt P67936). Kind of data set: Binding affinity to TPM4 in human NCI-H23 cells at 1 uM by mass spectrometry based pull down assay. In kind it is cell-based.
Data set [6] concerns the target THO complex subunit 4 (Homo sapiens) (UniProt Q86V81). Kind of data set: Binding affinity to ALYREF in human NCI-H23 cells at 1 uM by mass spectrometry based pull down assay. Type of data set: cell-based.
The target of data set [7] is T1, 80S Ribosome (Homo sapiens) (UniProt P08865+P42677+P62753+P15880+P23396+P61247+P62701+P22090+P46782+P62081+P62241+P46781+P46783+P62280+P25398+P62277+P62263+P62841+P62244+P62249+P08708+P62269+P39019+P60866+P63220+P62266+P62847+P62851+P62854+P62979+P62857+P62273+P62861+P39023+P36578+P46777+Q02878+P18124+P62424+P62917+P32969+P27635+P62906+P62913+P30050+P26373+P40429+P50914+P61313+P18621+Q07020+Q02543+P84098+P46778+P35268+P62829+P62750+P83731+P61254+P61353+P46776+P46779+P47914+P62888+P62899+P62910+P49207+P42766+P18077+Q9Y3U8+P83881+P61927+P61513+P63173+P62891+P62945+P05388+P05386). Kind of data set: Binding affinity to RPS5 in human NCI-H23 cells at 1 uM by mass spectrometry based pull down assay. In kind it is cell-based.

Data set [8] has as its target Transmembrane protein 263 (Homo sapiens) (UniProt Q8WUH6). Kind of data set: Binding affinity to TMEM263 in human NCI-H23 cells at 1 uM by mass spectrometry based pull down assay. In kind it is cell-based.
The target of data set [9] is Proteasome subunit beta type-6 (Homo sapiens) (UniProt P28072). Kind of data set: Binding affinity to PSMB6 in human NCI-H23 cells at 1 uM by mass spectrometry based pull down assay. In kind it is cell-based.
The target in data set [10] is ATP-citrate synthase (Homo sapiens) (UniProt P53396). Kind of data set: Binding affinity to ACLY in human NCI-H23 cells at 1 uM by mass spectrometry based pull down assay. Type of data set: cell-based. Summed up:
(§1)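 NCI-H23 or NCI-H358 cells were grown and lysed. Lysates were incubated overnight at 4 °C with 1 μM biotinylated covalent probe or DMSO, then pulled down on streptavidin beads. Proteins were run on polyacrylamide gels and stained with Coomassie. Bands were excised, digested and identified by mass spectrometry.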

Data set [11] has as its target Acidic leucine-rich nuclear phosphoprotein 32 family member A (Homo sapiens) (UniProt P39687). Kind of data set: Binding affinity to ANP32A in human NCI-H23 cells at 1 uM by mass spectrometry based pull down assay. Type of data set: cell-based.
Data set [12] addresses Apoptosis-inducing factor 1, mitochondrial (Homo sapiens) (UniProt O95831). Kind of data set: Binding affinity to AIFM1 in human NCI-H23 cells at 1 uM by mass spectrometry based pull down assay. Type of data set: cell-based. Summed up: as §1
The target in data set [13] is T1, 80S Ribosome (Homo sapiens). Kind of data set: Binding affinity to RPL31 in human NCI-H23 cells at 1 uM by mass spectrometry based pull down assay. In kind it is cell-based.
The target in data set [14] is T-complex protein 1 subunit theta (Homo sapiens) (UniProt P50990). Kind of data set: Binding affinity to CCT8 in human NCI-H23 cells at 1 uM by mass spectrometry based pull down assay. In kind it is cell-based.
The target in data set [15] is Mitogen-activated protein kinase 1 (Homo sapiens) (UniProt P28482). Kind of data set: Binding affinity to MAPK1 in human NCI-H23 cells at 1 uM by mass spectrometry based pull down assay. In kind it is cell-based.
For data set [16], the target named is Heterogeneous nuclear ribonucleoprotein U (Homo sapiens) (UniProt Q00839). Kind of data set: Binding affinity to HNRNPU in human NCI-H358 cells at 1 uM by mass spectrometry based pull down assay. Type of data set: cell-based.
The target in data set [17] is Medium-chain specific acyl-CoA dehydrogenase, mitochondrial (Homo sapiens) (UniProt P11310). Kind of data set: Binding affinity to ACADM in human NCI-H358 cells at 1 uM by mass spectrometry based pull down assay. Type of data set: cell-based. In outline: as §1
The target of data set [18] is ADP-ribosylation factor-like protein 8B (Homo sapiens) (UniProt Q9NVJ2). Kind of data set: Binding affinity to ARL8B in human NCI-H358 cells at 1 uM by mass spectrometry based pull down assay. In kind it is cell-based.
For data set [19], the target named is Cancer-related nucleoside-triphosphatase (Homo sapiens) (UniProt Q9BSD7). Kind of data set: Binding affinity to NTPCR in human NCI-H358 cells at 1 uM by mass spectrometry based pull down assay. In kind it is cell-based.
The target in data set [20] is T1, 80S Ribosome (Homo sapiens). Kind of data set: Binding affinity to RPS12 in human NCI-H358 cells at 1 uM by mass spectrometry based pull down assay. In kind it is cell-based.
Data set [21] has as its target Acidic leucine-rich nuclear phosphoprotein 32 family member A (Homo sapiens) (UniProt P39687). Kind of data set: Binding affinity to ANP32A in human NCI-H358 cells at 1 uM by mass spectrometry based pull down assay. In kind it is cell-based.
The target in data set [22] is MAP kinase-activated protein kinase 5 (Homo sapiens) (UniProt Q8IW41). Kind of data set: Binding affinity to MAPKAPK5 in human NCI-H358 cells at 1 uM by mass spectrometry based pull down assay. Type of data set: cell-based.
Data set [23] concerns the target Glutamate--cysteine ligase catalytic subunit (Homo sapiens) (UniProt P48506). Kind of data set: Binding affinity to GCLC in human NCI-H358 cells at 1 uM by mass spectrometry based pull down assay. In kind it is cell-based.
The target of data set [24] is Poly(rC)-binding protein 1 (Homo sapiens) (UniProt Q15365). Kind of data set: Binding affinity to PCBP1 in human NCI-H358 cells at 1 uM by mass spectrometry based pull down assay. In kind it is cell-based.
The target of data set [25] is T1, 80S Ribosome (Homo sapiens). Kind of data set: Binding affinity to RPS11 in human NCI-H358 cells at 1 uM by mass spectrometry based pull down assay. In kind it is cell-based.

Acidic leucine-rich nuclear phosphoprotein 32 family member A (Homo sapiens), sequence (P39687 whole entry): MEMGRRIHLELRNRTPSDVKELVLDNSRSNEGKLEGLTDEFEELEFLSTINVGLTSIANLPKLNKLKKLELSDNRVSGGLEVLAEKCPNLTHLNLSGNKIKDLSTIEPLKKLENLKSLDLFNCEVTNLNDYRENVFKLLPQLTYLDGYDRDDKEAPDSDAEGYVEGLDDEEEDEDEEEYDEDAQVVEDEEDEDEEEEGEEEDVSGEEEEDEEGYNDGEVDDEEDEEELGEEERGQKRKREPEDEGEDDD
T-complex protein 1 subunit theta (Homo sapiens), sequence (P50990 whole entry, one chain of several): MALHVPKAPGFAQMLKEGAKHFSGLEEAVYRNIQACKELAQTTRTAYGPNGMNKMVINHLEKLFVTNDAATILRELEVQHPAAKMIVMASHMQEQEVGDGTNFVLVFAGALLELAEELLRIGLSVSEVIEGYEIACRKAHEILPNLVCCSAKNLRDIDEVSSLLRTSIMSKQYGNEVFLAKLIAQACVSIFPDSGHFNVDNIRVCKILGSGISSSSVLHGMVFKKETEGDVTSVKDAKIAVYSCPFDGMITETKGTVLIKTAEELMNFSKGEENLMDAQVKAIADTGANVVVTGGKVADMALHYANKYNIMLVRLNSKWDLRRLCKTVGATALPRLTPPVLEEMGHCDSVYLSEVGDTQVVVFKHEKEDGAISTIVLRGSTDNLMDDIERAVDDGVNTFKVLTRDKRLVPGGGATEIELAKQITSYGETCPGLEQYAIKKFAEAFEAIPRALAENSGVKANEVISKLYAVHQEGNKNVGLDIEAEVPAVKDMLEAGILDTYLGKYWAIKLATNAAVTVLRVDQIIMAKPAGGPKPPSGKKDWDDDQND
Apoptosis-inducing factor 1, mitochondrial (Homo sapiens), sequence (O95831 whole entry): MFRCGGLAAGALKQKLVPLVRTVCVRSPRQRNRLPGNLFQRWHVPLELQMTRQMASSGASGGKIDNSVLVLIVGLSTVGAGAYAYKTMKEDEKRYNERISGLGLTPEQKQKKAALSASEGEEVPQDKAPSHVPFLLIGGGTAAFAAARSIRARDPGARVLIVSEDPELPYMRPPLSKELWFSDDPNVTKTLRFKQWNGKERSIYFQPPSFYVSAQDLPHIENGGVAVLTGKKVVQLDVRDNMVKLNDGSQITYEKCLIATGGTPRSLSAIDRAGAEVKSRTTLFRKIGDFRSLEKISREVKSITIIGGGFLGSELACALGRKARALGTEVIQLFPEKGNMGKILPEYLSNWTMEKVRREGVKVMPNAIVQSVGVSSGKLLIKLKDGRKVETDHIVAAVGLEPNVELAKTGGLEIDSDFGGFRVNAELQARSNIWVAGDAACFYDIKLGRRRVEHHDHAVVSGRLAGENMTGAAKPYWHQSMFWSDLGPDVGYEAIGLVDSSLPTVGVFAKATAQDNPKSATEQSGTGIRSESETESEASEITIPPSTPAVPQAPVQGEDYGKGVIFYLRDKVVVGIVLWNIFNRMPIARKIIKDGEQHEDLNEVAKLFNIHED
ADP-ribosylation factor-like protein 8B (Homo sapiens), sequence (Q9NVJ2 whole entry): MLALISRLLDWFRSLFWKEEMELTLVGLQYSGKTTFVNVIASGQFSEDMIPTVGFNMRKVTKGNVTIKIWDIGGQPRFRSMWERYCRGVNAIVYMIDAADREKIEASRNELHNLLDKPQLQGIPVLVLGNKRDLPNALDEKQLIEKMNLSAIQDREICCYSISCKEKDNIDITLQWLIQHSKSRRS
Heterogeneous nuclear ribonucleoprotein U (Homo sapiens), sequence (Q00839 whole entry): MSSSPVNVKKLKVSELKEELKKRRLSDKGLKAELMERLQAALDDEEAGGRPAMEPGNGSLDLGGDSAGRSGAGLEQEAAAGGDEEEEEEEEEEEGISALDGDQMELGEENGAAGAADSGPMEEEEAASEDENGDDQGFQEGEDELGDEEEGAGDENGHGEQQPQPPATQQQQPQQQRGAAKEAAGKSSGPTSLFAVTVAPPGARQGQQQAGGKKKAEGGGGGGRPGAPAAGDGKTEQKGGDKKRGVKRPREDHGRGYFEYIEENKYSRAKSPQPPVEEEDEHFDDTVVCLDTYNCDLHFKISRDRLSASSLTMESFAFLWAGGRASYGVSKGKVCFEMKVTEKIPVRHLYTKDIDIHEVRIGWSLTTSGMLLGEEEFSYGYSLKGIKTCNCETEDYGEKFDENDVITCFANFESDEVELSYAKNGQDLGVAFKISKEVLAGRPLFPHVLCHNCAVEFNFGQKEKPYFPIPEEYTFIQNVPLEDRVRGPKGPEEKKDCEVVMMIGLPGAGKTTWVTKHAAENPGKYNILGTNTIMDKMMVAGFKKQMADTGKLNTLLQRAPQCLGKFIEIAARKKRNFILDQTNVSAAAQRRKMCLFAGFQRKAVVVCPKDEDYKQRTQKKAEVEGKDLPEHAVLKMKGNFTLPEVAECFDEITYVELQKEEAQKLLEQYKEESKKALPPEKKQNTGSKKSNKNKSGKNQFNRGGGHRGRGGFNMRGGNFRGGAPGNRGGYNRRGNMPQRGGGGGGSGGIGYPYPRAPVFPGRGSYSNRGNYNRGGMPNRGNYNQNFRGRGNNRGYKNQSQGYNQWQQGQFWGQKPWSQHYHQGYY
ATP-citrate synthase (Homo sapiens), sequence (P53396 whole entry): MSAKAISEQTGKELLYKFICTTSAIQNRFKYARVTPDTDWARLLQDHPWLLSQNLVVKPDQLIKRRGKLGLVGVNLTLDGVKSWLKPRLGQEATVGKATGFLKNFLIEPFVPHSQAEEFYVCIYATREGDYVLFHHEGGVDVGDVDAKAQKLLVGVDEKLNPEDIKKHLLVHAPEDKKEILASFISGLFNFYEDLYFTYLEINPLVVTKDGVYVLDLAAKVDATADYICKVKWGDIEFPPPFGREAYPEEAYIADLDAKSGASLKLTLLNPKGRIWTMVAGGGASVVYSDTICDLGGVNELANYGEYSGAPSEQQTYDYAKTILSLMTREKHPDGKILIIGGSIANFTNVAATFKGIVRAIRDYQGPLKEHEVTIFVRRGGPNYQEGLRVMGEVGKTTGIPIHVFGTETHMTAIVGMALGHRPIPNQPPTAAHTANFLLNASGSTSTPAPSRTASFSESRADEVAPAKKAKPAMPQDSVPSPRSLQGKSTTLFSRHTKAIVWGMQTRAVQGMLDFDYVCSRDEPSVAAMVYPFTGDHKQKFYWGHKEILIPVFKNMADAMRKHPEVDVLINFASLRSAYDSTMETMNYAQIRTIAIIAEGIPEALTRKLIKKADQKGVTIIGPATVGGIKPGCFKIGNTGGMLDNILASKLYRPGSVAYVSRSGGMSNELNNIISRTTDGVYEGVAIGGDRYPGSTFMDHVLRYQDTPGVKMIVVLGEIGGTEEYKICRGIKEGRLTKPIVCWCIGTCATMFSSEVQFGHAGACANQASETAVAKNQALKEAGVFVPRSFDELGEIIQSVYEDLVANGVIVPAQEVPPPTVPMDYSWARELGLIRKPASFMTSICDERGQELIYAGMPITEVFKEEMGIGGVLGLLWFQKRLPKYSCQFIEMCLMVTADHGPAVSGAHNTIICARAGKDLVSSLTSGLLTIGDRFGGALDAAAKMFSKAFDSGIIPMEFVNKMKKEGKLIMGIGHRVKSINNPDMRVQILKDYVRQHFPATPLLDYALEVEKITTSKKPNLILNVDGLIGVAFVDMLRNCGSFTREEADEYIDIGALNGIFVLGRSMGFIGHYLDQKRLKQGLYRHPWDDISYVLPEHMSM
Vascular endothelial growth factor receptor 2 (Homo sapiens), sequence (P35968 whole entry, the tested form may be a part): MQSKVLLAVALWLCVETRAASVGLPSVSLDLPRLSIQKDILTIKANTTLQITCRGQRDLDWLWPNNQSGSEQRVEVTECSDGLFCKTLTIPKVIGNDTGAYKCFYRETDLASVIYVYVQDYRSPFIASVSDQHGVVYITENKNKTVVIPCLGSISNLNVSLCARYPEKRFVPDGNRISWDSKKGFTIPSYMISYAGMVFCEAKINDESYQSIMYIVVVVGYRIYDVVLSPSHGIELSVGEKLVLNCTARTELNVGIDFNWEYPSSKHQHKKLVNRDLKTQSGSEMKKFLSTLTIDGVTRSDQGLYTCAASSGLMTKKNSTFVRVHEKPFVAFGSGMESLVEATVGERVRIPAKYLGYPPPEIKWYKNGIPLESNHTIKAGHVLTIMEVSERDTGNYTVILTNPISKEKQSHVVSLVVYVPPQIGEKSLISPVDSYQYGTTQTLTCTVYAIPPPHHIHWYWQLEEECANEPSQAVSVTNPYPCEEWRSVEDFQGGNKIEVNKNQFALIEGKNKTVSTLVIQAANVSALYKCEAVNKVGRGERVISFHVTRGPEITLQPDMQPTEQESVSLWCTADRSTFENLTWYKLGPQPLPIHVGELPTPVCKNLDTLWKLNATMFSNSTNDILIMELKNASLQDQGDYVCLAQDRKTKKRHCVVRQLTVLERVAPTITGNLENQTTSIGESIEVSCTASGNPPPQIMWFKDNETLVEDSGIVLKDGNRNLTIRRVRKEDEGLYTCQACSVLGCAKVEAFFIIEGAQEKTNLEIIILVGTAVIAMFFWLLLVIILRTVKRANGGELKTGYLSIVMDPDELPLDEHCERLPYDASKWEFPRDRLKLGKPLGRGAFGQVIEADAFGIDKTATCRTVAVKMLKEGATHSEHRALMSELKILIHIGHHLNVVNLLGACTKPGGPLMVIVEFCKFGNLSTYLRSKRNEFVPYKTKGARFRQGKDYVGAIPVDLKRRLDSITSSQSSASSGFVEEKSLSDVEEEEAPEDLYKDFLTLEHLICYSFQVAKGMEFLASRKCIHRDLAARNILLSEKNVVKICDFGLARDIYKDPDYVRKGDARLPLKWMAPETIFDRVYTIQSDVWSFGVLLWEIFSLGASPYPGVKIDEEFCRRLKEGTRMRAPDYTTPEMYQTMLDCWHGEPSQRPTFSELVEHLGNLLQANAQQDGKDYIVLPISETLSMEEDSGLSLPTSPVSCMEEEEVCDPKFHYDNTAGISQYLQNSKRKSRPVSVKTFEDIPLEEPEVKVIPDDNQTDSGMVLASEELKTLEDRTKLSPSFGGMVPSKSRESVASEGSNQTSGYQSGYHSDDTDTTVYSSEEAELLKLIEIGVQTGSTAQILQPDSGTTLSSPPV

In the case of `C=CC(=O)Nc1ccccc1Nc1nc(Nc2ccc(N3CCN(C)CC3)cc2)ncc1Cl`, the inhibition in data set [1] came to 45.1%; in data set [2] it was 59.3%.
For the compound `COc1cc(O)c2c(c1)/C=C/C[C@H](O)[C@H](O)C(=O)/C=C\C[C@H](C)OC2=O`, the Activity entry was “Non-Toxic” in data set [3] and 5.2% in data set [4].
As to `C=CC(=O)Nc1ccccc1Nc1nc(Nc2ccc(N3CCN(CCOCCOCCOCCNC(=O)CCCC[C@@H]4SC[C@@H]5NC(=O)N[C@@H]54)CC3)cc2)ncc1Cl`, the result in data set [5], in data set [6], in [7], in data set [8], in data set [9] and in [10] was Active. In addition, the outcome in data set [11], in data set [12], in [13], in data set [14], in data set [15] and in [16] was Active. The outcome in data set [17], in data set [18], in data set [19], in data set [20], in data set [21] and in data set [22] was Active. For the same compound, the outcome in [23], in data set [24] and in data set [25] was Active.
